According to ChEMBL document CHEMBL2406939, “Structure, synthesis, and biological activity of a C-20 bisacetylenic alcohol from a marine sponge Callyspongia sp” (J Nat Prod, 2013):
Active and inactive are the calls of the source. The calls are words filed in the database; no cut-off is given here.

Assays:
[1] = system: Endothelial cell; experiment: Antiproliferative activity against temperature-sensitive rat lymphatic endothelial cells assessed as cell viability at 100 uM after 48 hrs by MTS assay; format: functional, cell-based
How it was run: (§1)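 TR-LE cells kept on type I collagen-coated dishes in HuMedia-EB2/EG + 10% FBS at permissive 33 °C. Seeded at 8 × 10^3 cells/well in DMEM + 10% FBS on collagen I-coated plates. Allowed 3 h to adhere, then exposed to compounds (final 0.1–100 μM) for 48 h. Viability by MTS assay. Final DMSO ≤0.5% (v/v).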

[2] = Antiproliferative activity against temperature-sensitive rat lymphatic endothelial cells assessed as cell viability at 10 uM after 48 hrs by MTS assay; format: functional; conditions: read-out: Activity; how it was run: as §1
[3] = system: HeLa; experiment: Antiproliferative activity against human HeLa cells after 48 hrs by MTS assay; format: functional, cell-based
How it was run: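 HeLa cells grown in EMEM + 10% FBS at 37 °C, 5% CO2. Seeded at 3 × 10^3 cells/well in EMEM + 10% FBS, incubated 24 h, then exposed to compounds for 48 h. Viability read by MTS assay. Final DMSO ≤0.5% (v/v). IC50 from viability.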

[4] = Antiproliferative activity against temperature-sensitive rat lymphatic endothelial cells after 48 hrs by MTS assay; conditions: Endothelial cell

Row | IC50 [3] [nM] | Compound | Activity [1] | also measured
1 | – | C#CC(=O)/C=C/CCCCCC | inactive | –
2 | – | C#CC(O)/C=C/CCCCCC (stereo unspecified) | inactive | –
3 | – | C#CC(=O)/C=C/CCCCCCCCCC/C=C/C(O)C#C (stereo unspecified) | – | viability at 10 µM [2]: 78%
4 | 1.7 | CC(=O)O[C@H]1C(=O)[C@@]2(C)[C@H]([C@H](OC(=O)c3ccccc3)[C@]3(O)C[C@H](OC(=O)[C@H](O)[C@@H](NC(=O)c4ccccc4)c4ccccc4)C(C)=C1C3(C)C)[C@]1(OC(C)=O)CO[C@@H]1C[C@@H]2O [PACLITAXEL] | – | –
5 | 4.3 | CC[C@]1(O)C[C@H]2CN(CCc3c([nH]c4ccccc34)[C@@](C(=O)OC)(c3cc4c(cc3OC)N(C=O)[C@H]3[C@@](O)(C(=O)OC)[C@H](OC(C)=O)[C@]5(CC)C=CCN6CC[C@]43[C@@H]65)C2)C1 [VINCRISTINE] | – | IC50 [4]: 80 nM
